Our source for the Activity and inhibition in vivo values is ChEMBL document CHEMBL1139875, “Discovery of 4-aminobutyric acid derivatives possessing anticonvulsant and antinociceptive activities: a hybrid pharmacophore approach” (2007).

Active and inactive are the calls of the source. The rule behind the calls is not given here.

In assay [1] the test system is Rattus norvegicus. Put plainly: Anti-cold allodynia effect in Sprague-Dawley rat CCI model assessed as duration of paw withdrawal 100 mg/kg, ip after 2 hr. It counts as functional. The conditions noted are these: route intraperitoneal. Put shortly:
(§1)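 CCI by sciatic nerve ligation under pentobarbital (65 mg/kg i.p.). Rats tested at baseline and 9 days post-surgery; those with allodynia dosed i.p. 100 mg/kg, vehicle 30% v/v PEG 400 in water. Acetone (100-200 µL) misted on midplantar affected paw; withdrawal duration recorded, three samples averaged, at least 3 min apart; n = 4.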

Assay [2] concerns Rattus norvegicus. Put plainly: Anti-cold allodynia effect in Sprague-Dawley rat CCI model assessed as duration of paw withdrawal 100 mg/kg, ip after 2.5 hr. It counts as functional. The following applies: route intraperitoneal. Put shortly: as §1
Assay [3] has as its system Rattus norvegicus. Put plainly: Anti-dynamic allodynia effect in Sprague-Dawley rat SNL model assessed as latency to paw withdrawal 100 mg/kg, ip after 0.5 hr. It counts as functional. The following applies: route intraperitoneal. Put shortly:
(§2)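 Left L5 spinal nerve ligation rats, tested preoperatively and 9 days postoperatively, then given 100 mg/kg i.p. (vehicle 30% v/v PEG 400 in water). After 10 min acclimatization, plantar surface of affected paw stroked mildly with a cotton-bud; paw lift response recorded. n = 4; retested 0.5-2.5 h post-dose.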

For assay [4], the system named is Rattus norvegicus. The assay is described as follows: Anti-dynamic allodynia effect in Sprague-Dawley rat SNL model assessed as latency to paw withdrawal 100 mg/kg, ip after 1 hr. The conditions noted are these: route intraperitoneal. Format: functional. In short, it runs like this: as §2
Assay [5] relates to Rattus norvegicus. Put plainly: Anti-dynamic allodynia effect in Sprague-Dawley rat SNL model assessed as latency to paw withdrawal 100 mg/kg, ip after 2.5 hrs. Format: functional. The following applies: route intraperitoneal. In short, it runs like this:
as §2

The test system of assay [6] is Rattus norvegicus. Put plainly: Anti-cold allodynia effect in Sprague-Dawley rat SNL model assessed as duration of paw withdrawal 100 mg/kg, ip after 0.5 hr. Format: functional. The conditions noted are these: route intraperitoneal. Put shortly:
(§3)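 Left L5 spinal nerve ligation under pentobarbital (65 mg/kg i.p.). Allodynic rats dosed i.p. 100 mg/kg, vehicle 30% v/v PEG 400 in water. Acetone (100-200 µL) misted onto midplantar affected paw after 10 min acclimatization; paw withdrawal duration, mean of three samples at least 3 min apart; n = 4 rats.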

For assay [7], the system named is Rattus norvegicus. Put plainly: Anti-cold allodynia effect in Sprague-Dawley rat SNL model assessed as duration of paw withdrawal 100 mg/kg, ip after 1 hrs. It counts as functional. The following applies: route intraperitoneal. Put shortly:
as §3

For assay [8], the system named is Rattus norvegicus. Put plainly: Anti-cold allodynia effect in Sprague-Dawley rat SNL model assessed as duration of paw withdrawal 100 mg/kg, ip after 2.5 hrs. It counts as functional. The conditions noted are these: route intraperitoneal. Put shortly:
as §3

For assay [9], the system named is Rattus norvegicus. The assay is described as follows: Effect on spontaneous pain in Sprague-Dawley rat SNL model assessed as duration of paw withdrawal at 100 mg/kg, ip after 0.5 hr. The conditions noted are these: route intraperitoneal. Format: functional. Put shortly: (§4)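 Rats underwent left L5 spinal nerve ligation (Kim and Chung) under i.p. pentobarbital (65 mg/kg). Spontaneous pain is recorded for 5 min after 10 min acclimatization, as cumulative duration the ipsilateral paw is lifted, excluding locomotor lifts. Dosing is 100 mg/kg i.p. in 30% v/v PEG 400/water, with testing at 0.5–2.5 h. Four rats, mean ± SEM versus predrug, one-way ANOVA with Bonferroni.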

Assay [10] relates to Rattus norvegicus. Put plainly: Effect on spontaneous pain in Sprague-Dawley rat SNL model assessed as duration of paw withdrawal at 100 mg/kg, ip after 1.5 hrs. The following applies: route intraperitoneal. Format: functional. Put shortly:
as §4

The test system of assay [11] is Rattus norvegicus. Put plainly: Anti-cold allodynia effect in Sprague-Dawley rat CCI model assessed as duration of paw withdrawal at 100 mg/kg, ip after 0.5 hr. Format: functional. The conditions noted are these: route intraperitoneal. In short, it runs like this: as §1
Assay [12] concerns Rattus norvegicus. The assay is described as follows: Anti-cold allodynia effect in Sprague-Dawley rat CCI model assessed as duration of paw withdrawal 100 mg/kg, ip after 1 hr. Format: functional. The conditions noted are these: route intraperitoneal. In short, it runs like this:
as §1

Assay [13] deals with Rattus norvegicus. The assay is described as follows: Anti-cold allodynia effect in Sprague-Dawley rat CCI model assessed as duration of paw withdrawal 100 mg/kg, ip after 1.5 hr. It counts as functional. The conditions noted are these: route intraperitoneal. Put shortly:
as §1

Assay [14] concerns Mus musculus. The assay is described as follows: Anticonvulsant activity in Swiss Albino mouse at 300 mg/kg, ip after 0.5 hr by MES test. On the set-up: dose 300 mg/kg. Format: functional, organism-based. Put shortly: (§5)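 Mice (Swiss, 20-25 g) given i.p. doses of 30, 100 and 300 mg/kg under ADD program protocols, three per group, examined at 0.5 and 4 h in MES, scPTZ, scSTY or scPIC seizure tests. Value is the minimum dose protecting half or more of the mice.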

The subject of assay [15] is Mus musculus. The assay is described as follows: Anticonvulsant activity in Swiss Albino mouse at 30 mg/kg, ip after 0.5 hr by scSTY test. The arrangement: dose 30 mg/kg. It counts as functional, organism-based. In short, it runs like this: as §5
In assay [16] the test system is Mus musculus. The assay is described as follows: Anticonvulsant activity in Swiss Albino mouse at 30 mg/kg, ip after 4 hrs by scSTY test. The arrangement: dose 30 mg/kg. Format: functional, organism-based. Put shortly:
as §5

For assay [17], the system named is Mus musculus. The assay is described as follows: Anticonvulsant activity in Swiss Albino mouse at 30 mg/kg, ip after 0.5 hr by scPIC test. On the set-up: dose 30 mg/kg. It counts as functional, organism-based. In short, it runs like this: as §5
The subject of assay [18] is Mus musculus. Put plainly: Anticonvulsant activity in Swiss Albino mouse at 30 mg/kg, ip after 4 hrs by scPIC test. It counts as functional, organism-based. On the set-up: dose 30 mg/kg. Put shortly: as §5
Assay [19] concerns Mus musculus. Put plainly: Neurotoxicity in Swiss Albino mouse at 300 mg/kg, ip after 0.5 hr by rotarod test. It counts as functional, organism-based. The arrangement: dose 300 mg/kg. In short, it runs like this: (§6)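 Swiss mice (20-25 g) are trained on an accelerating rotorod (10 rpm, 3.2 cm rod), then injected i.p. at 30, 100 or 300 mg/kg, with three per group. Neurotoxicity means failure to keep equilibrium for at least 1 min in each of three trials, checked at 0.5 and 4 h. The value reported is the minimum dose affecting half or more of the mice.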
In general terms: The rotarod test checks motor coordination on a turning rod.

Assay [20] has as its system Mus musculus. The assay is described as follows: Neurotoxicity in Swiss Albino mouse at 300 mg/kg, ip after 4 hrs by rotarod test. It counts as functional, organism-based. The arrangement: dose 300 mg/kg. Put shortly: as §6
Assay [21] deals with Mus musculus. Put plainly: Analgesic activity in Swiss Albino mouse assessed as number of acetic acid-induced writhing per 30 min after 100 mg/kg, ip. Format: functional. The following applies: route intraperitoneal. In short, it runs like this:
(§7)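 Mice in groups of six dosed i.p. at 100 mg/kg, controls receiving 30% v/v PEG 400 in water. Writhing induced by i.p. 0.1 mL of 3% v/v acetic acid 1 h after drug. Writhes (abdominal stretch with at least one hind limb extended) counted over 30 min; % inhibition calculated. Mean ± SEM, Student's t test.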
On the technique in general: In writhing tests, fewer writhes than in controls are read as antinociception.

Assay [22] concerns Mus musculus. The assay is described as follows: Analgesic activity in Swiss Albino mouse assessed as inhibition of acetic acid-induced writhing responses at 100 mg/kg, ip. The following applies: route intraperitoneal. It counts as functional. In short, it runs like this: as §7
For assay [23], the system named is Mus musculus. The assay is described as follows: Anticonvulsant activity in Swiss Albino mouse at 300 mg/kg, ip after 0.5 hr by scSTY test. The arrangement: dose 300 mg/kg. It counts as functional, organism-based. Put shortly:
as §5

Assay [24] concerns Mus musculus. Put plainly: Anticonvulsant activity in Swiss Albino mouse at 300 mg/kg, ip after 4 hrs by scSTY test. It counts as functional, organism-based. On the set-up: dose 300 mg/kg. In short, it runs like this: as §5
Assay [25] deals with Mus musculus. The assay is described as follows: Anticonvulsant activity in Swiss Albino mouse at 300 mg/kg, ip after 0.5 hr by scPIC test. It counts as functional, organism-based. The arrangement: dose 300 mg/kg. In short, it runs like this:
as §5

Assay [26] has as its system Mus musculus. Put plainly: Anticonvulsant activity in Swiss Albino mouse at 300 mg/kg, ip after 4 hrs by scPIC test. It counts as functional, organism-based. On the set-up: dose 300 mg/kg. In short, it runs like this: as §5
Assay [27] deals with Mus musculus. The assay is described as follows: Neurotoxicity in Swiss Albino mouse at 100 mg/kg, ip after 0.5 hr by rotarod test. It counts as functional, organism-based. The arrangement: dose 100 mg/kg. Put shortly: as §6
Assay [28] has as its system Mus musculus. Put plainly: Anticonvulsant activity in Swiss Albino mouse at 100 mg/kg, ip after 4 hrs by scPIC test. The arrangement: dose 100 mg/kg. Format: functional, organism-based. In short, it runs like this:
as §5

For `NC(=O)N1c2ccccc2C=Cc2ccccc21` [CARBAMAZEPINE], the Activity in [1] worked out at 27.8 s; in [2], 21.8 s; in [3] it was 14.7 s; in [4], 13.4 s; in assay [5], 1.65 s; in assay [6] it was 13.5 s. Besides, the Activity was 11.8 s in assay [7]; 20.6 s in assay [8]; 14.6 s in assay [9]; 22.3 s in assay [10]; 12.8 s in assay [11]; 10.6 s in [12]. Moreover, the Activity in assay [13] was found to be 28.9 s.
In the case of `O=C(O)CCCNC(=O)N/N=C/c1ccccc1O`, the outcome in assay [14] and in assay [19] was inactive. Further, the result in assay [15], in assay [16], in assay [17], in assay [18] and in [20] was Active. The Activity in [21] was determined as 19; in assay [1], 13.7 s; in assay [2], 12.2 s; in assay [3] it was 11.2 s; in assay [4], 14.3 s; in assay [5], 11.32 s. The Activity in assay [6] came to 22.2 s; in assay [7] it was 27.3 s; in assay [8], 28.5 s; in [11], 31.3 s; in assay [12] it was 15.8 s; in assay [13], 11.2 s. For the same compound, the inhibition in vivo at 100 mg/kg in assay [22] came to 89%.
With `Nc1nnc(-c2cccc(Cl)c2Cl)c(N)n1` [LAMOTRIGINE], the Activity in [1] came out at 29.9 s; in assay [2] it was 23.7 s; in assay [3] it was 1.9 s; in [4], 1.6 s; in assay [5] it was 0.64 s; in [6], 19.2 s. Moreover, the Activity came out at 9.2 s in assay [7]; 18.4 s in assay [8]; 15.6 s in assay [9]; 2.6 s in assay [10]; 53.7 s in assay [11]; 33.6 s in [12]. Besides, in assay [13], the Activity stood at 32.4 s.
With `O=C(O)CCCNC(=O)N/N=C1\C(=O)Nc2ccccc21`, the outcome in [14], in assay [25], in [26], in assay [27] and in assay [20] was Active. In addition, the result in assay [23] and in assay [24] was inactive. For the same compound, the Activity in assay [21] was 47.3; in [6], 11 s; in [7], 16.3 s; in [8], 41.2 s; in assay [9] it was 1.2 s; in assay [10], 0.9 s. In assay [22], the inhibition in vivo at 100 mg/kg is 74%.
For `NCC1(CC(=O)O)CCCCC1` [GABAPENTIN], the Activity in [1] came out at 7.5 s; in [2] it was 7.2 s; in assay [3] it was 1.5 s; in assay [4], 4.6 s; in assay [5], 6.53 s; in [6], 16.7 s. The Activity in assay [7] is recorded as 9 s; in [8], 6.9 s; in assay [9], 29.7 s; in assay [10], 10.2 s; in assay [11] it was 26.8 s; in assay [12], 10 s. Further, the Activity in assay [13] was 9.3 s.
For the compound `CN(C)c1ccc(/C=N/NC(=O)NCCCC(=O)O)cc1`, the result in [14], in assay [23], in assay [24], in assay [19] and in assay [20] was inactive. The result in assay [17] and in [28] was Active. The Activity in assay [21] was determined as 13; in assay [1] it was 17.9 s; in assay [2], 18.1 s; in assay [3], 10.7 s; in [4], 8.8 s; in assay [5], 1.82 s. Moreover, the Activity in assay [9] was determined as 12.4 s; in assay [10], 16.4 s; in assay [11], 28.1 s; in assay [12] it was 19.7 s; in assay [13], 14.4 s. The inhibition in vivo at 100 mg/kg in assay [22] amounted to 93%.

What is called inhibition in vivo is the relative decrease from the control value, in per cent.
